Screening results: PubChem, several laboratories
TNAP act DEA = activates human TNAP at intermediate phosphate acceptor concentration. P05186. purified TNAP, CDP-star luminescence, 100 mM DEA, 30 min; active compounds read high; scale: 0 levamisole-inhibited, 1 vehicle-only enzyme. activation factor at 20 µM. 64,000 tested, under 10 active. AID 813;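 active = activation factor of at least 2 at 20 µM, relative to controls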
SKBR3 24h inh = SK-BR-3 proliferation inhibitors; SK-BR-3 viability, CellTiter-Glo ATP luminescence, 24 h; active compounds read low; viability, % at 10 µM; 41,000 tested, 0.47% active;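 active = viability at or below the median of all test compounds minus 3 SD, in both replicates if run twice, cut at about 45% in these data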;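 also: 100% = median untreated cell wells and 0% = median positive control drug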
AP complement = orthogonal test for alternative complement pathway inhibitors; Human serum alternative complement pathway, LPS-coated ELISA, C3 deposition; tested in compound mixtures; inhibition, % at 5 µM; 62,000 tested, 0.08% active;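 active = inhibition above 30% in each of the two pooled mixtures holding the compound, so the lower value exceeds 30%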;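 also: 0% = serum in Mg-EGTA without compound and 100% = EDTA serum blank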
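Test system: human serum alternative complement pathway, C3 deposition on LPS-coated wells; also added: Plate-bound LPS; doses: 5 µM per compound in ten-compound mixtures; schedule: 1 h at 37 °C; detection: Anti-C3 ELISA, OD 450 nm; evaluation: percent inhibition of C3 deposition onto LPS; repeats: two pool placements per compound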
HER2 expr 66K = Her2 kinase expression inhibition; P04626; SKBR-3 HER2 protein level, AlphaScreen, 18-24 h; active compounds read low; HER2 level % of control, % at 10 µM; 65,000 tested, 0.69% active;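 active = HER2 level under 5% of the carrier-only control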;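 also: 100% = DMSO carrier and 0% = 500 nM PU-H71 HSP90 inhibitor; lower value means stronger loss of Her2 protein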
MMP13 inh = MMP13 (human) collagenase inhibition; P45452; MMP-13 fTHP FRET cleavage, Mca fluorescence; inhibition, % at 4 µM; 65,000 tested, 0.07% active; AID 570;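 active = inhibition above the mean of compound-free control plate wells plus 3 SD, cut at about 14% in these data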;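 also: 0% = DMSO wells and 100% = wells with reference MMP-13 inhibitor after basal subtraction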
E coli RNAP = Escherichia coli RNA polymerase inhibition | P0A8V2 | E. coli RNA polymerase, fluorescence transcription assay | inhibition, %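 (tested at 10 µM)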 | 62,000 tested, 0.2% active; in the data active = inhibition above about 20%;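 also: 0% = enzyme without compound and 100% = no enzyme blank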
Target sequence (P0A8V2 whole entry, looked up): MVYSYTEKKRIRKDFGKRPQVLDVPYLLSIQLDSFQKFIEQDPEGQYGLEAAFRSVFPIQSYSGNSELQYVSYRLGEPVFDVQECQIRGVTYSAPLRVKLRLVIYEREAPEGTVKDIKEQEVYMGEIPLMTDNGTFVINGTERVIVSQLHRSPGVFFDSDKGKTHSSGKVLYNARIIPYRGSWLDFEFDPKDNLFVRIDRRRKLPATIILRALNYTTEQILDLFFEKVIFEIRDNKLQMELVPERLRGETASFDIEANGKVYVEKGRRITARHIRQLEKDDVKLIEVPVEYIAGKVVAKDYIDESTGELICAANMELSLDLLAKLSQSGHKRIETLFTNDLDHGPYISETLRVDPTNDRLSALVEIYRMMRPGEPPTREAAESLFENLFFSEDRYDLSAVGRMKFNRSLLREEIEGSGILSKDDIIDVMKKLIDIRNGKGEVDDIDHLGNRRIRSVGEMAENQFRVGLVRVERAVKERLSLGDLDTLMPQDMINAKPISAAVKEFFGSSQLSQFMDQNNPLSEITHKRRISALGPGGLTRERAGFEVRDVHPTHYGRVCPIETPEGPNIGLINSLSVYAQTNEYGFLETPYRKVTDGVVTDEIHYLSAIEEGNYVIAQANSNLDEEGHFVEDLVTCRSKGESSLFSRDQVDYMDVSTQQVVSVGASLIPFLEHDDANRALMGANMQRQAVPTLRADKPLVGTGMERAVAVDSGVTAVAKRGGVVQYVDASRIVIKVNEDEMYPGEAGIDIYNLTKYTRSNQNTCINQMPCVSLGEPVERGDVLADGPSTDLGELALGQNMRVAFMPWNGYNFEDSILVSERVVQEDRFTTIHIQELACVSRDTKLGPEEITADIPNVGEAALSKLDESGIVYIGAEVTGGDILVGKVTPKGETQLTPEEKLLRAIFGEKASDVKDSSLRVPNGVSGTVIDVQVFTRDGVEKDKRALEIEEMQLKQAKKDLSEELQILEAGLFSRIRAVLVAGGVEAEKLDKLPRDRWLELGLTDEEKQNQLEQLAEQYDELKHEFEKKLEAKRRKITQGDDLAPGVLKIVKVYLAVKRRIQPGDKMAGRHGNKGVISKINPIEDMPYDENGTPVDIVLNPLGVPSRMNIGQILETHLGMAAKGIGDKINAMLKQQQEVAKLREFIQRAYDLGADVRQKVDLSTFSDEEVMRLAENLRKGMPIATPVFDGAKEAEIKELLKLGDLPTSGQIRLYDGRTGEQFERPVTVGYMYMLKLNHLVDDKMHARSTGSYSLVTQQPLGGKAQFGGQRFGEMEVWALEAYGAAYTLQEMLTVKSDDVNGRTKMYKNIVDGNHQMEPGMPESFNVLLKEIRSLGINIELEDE
An asterisk follows results filed as active. Most compounds without a hit are left out; they make up all but 1.2% or so of the library.

`NC(=O)C1(N2CCCCC2)CCN(C(=O)c2ccc(-n3cnnn3)cc2)CC1` gave TNAP act DEA 1, SKBR3 24h inh 42.0*, AP complement 9.4, HER2 expr 66K 144.8, MMP13 inh -4.9 and E coli RNAP 1.5.
`CCOC(=O)C1C(c2ccccc2Cl)NC(=O)N(C)C1(O)C(F)(F)F` (centres undefined) gave TNAP act DEA 0.9, SKBR3 24h inh 84.3, AP complement 7.8, HER2 expr 66K -28.4*, MMP13 inh 0.9 and E coli RNAP 11.9.
`Cc1cc(C)c(O)c(-c2cc(C(=O)Nc3ccc(S(=O)(=O)N4CCOCC4)cc3)[nH]n2)c1` gave TNAP act DEA 1.2, SKBR3 24h inh 67.4, AP complement 6.1, HER2 expr 66K -11.2*, MMP13 inh 0.2 and E coli RNAP 8.5.
Screening Cc1ccc(C(=O)CCNc2ccc(F)c(Cl)c2)o1 returned TNAP act DEA 0.9, SKBR3 24h inh 117.7, AP complement 6.3, HER2 expr 66K 102.2, MMP13 inh 3.7 and E coli RNAP 7.4.
For COc1cc2nc(N3CCN(C(=O)c4ccco4)CC3)nc(N)c2cc1OC the results were TNAP act DEA 0.9, SKBR3 24h inh 43.9*, AP complement 2.0, HER2 expr 66K 39.5, MMP13 inh -180.2 and E coli RNAP -9.6.
Screening Cc1nn2c(=O)nc3sc4c(c3c2[nH]c1=O)CCCC4 returned TNAP act DEA 0.9, SKBR3 24h inh 82.0, AP complement 19.0, HER2 expr 66K 101.7, MMP13 inh 7.6 and E coli RNAP 5.5.
`COc1ccc(-n2c(COc3cccc(C)c3)nnc2SCC(=O)NCc2ccco2)cc1` gave TNAP act DEA 0.8, AP complement 1.4, HER2 expr 66K 93.0, MMP13 inh 2.1 and E coli RNAP 21.8*.
Screening CCn1nnc(-c2ccccc2NC(=O)c2cccc(-n3cnnn3)c2)n1 returned TNAP act DEA 0.9, SKBR3 24h inh 41.8*, AP complement 5.0, HER2 expr 66K 89.1, MMP13 inh -12.1 and E coli RNAP 8.9.
`COCc1cc(C)nc(Nc2ccc(C)c(C)c2)c1C#N` gave TNAP act DEA 0.9, AP complement 7.1, HER2 expr 66K -3.1*, MMP13 inh -3.8 and E coli RNAP 5.1.
O=C(NCc1ccco1)C(Cc1ccccc1)N1C(=O)c2ccccc2C1=O (centres undefined) was read as TNAP act DEA 0.9, AP complement 5.9, HER2 expr 66K -20.3*, MMP13 inh -7.4 and E coli RNAP 2.0.
For CCCn1c(=O)c(C(=O)Nc2nnc(C)s2)c(O)c2ccccc21 the results were TNAP act DEA 0.9, AP complement 13.3, HER2 expr 66K 106.0, MMP13 inh 2.3 and E coli RNAP 3.2.
For CC12CCCCC1(O)[N+](=O)C1=C(CCCC1)N2[O-] (centres undefined) the results were TNAP act DEA 0.9, SKBR3 24h inh 63.9, AP complement 19.2, HER2 expr 66K -17.4*, MMP13 inh -1.4 and E coli RNAP 4.5.
For COc1ccc(Nc2nc(N3CCCC3)c3ccccc3n2)cc1 the results were TNAP act DEA 1.1, AP complement 3.8, HER2 expr 66K -5.6*, MMP13 inh -6.3 and E coli RNAP 1.8.
Cc1cccc(Nc2nc(-c3ccccn3)cs2)n1 was read as TNAP act DEA 1.7, SKBR3 24h inh 112.4, AP complement -0.3, HER2 expr 66K -20.9*, MMP13 inh -11.9 and E coli RNAP 10.2.
Screening COc1ccccc1-c1cc(C(F)(F)F)nc(S(=O)(=O)CCCC(=O)Nc2cc(C)on2)n1 returned TNAP act DEA 1, SKBR3 24h inh 97.4, AP complement 7.9, HER2 expr 66K -16.3*, MMP13 inh -36.3 and E coli RNAP 5.1.
Screening C=CCN1C(=O)/C(=C2/Sc3ccccc3N2C)SC1=Nc1c(C)n[nH]c1C returned TNAP act DEA 0.9, SKBR3 24h inh 98.1, AP complement 5.8, HER2 expr 66K 95.8, MMP13 inh 5.3 and E coli RNAP 12.3.
`Cc1cccc(NC(=O)c2cnc3scc(C)n3c2=O)c1` gave TNAP act DEA 1.1, AP complement -5.5, HER2 expr 66K 76.6, MMP13 inh 1.3 and E coli RNAP -2.5.
`COc1ccc(OC)c(C(O)c2coc3ccc(O)c(CN4CCOCC4)c23)c1` (centres undefined) gave TNAP act DEA 0.9, SKBR3 24h inh 102.2, HER2 expr 66K 139.1, MMP13 inh -1.4 and E coli RNAP 5.5.
`CCNc1nc(C)cc(COC)c1C#N` gave TNAP act DEA 0.9, SKBR3 24h inh 92.4, AP complement 12.7, HER2 expr 66K 90.6, MMP13 inh -116.2 and E coli RNAP -7.3.
Oc1ccc(N=Cc2ccc(-c3cccs3)s2)cc1 was read as TNAP act DEA 1, AP complement -1.2, HER2 expr 66K -22.4* and MMP13 inh -280.9.
NC(=O)c1oc2ccccc2c1NC(=O)c1ccco1 was read as TNAP act DEA 1, AP complement 5.0, HER2 expr 66K 36.5, MMP13 inh 9.0 and E coli RNAP 12.8.
c1coc(-c2nc(-c3ccco3)c(-c3ccco3)nc2-c2ccco2)c1 was read as TNAP act DEA 0.9, SKBR3 24h inh 94.9, AP complement 13.8, MMP13 inh 7.9 and E coli RNAP 22.9*.
`Cc1cc(=O)[nH]c(N2CCN(Cc3ccccc3)CC2)n1` gave TNAP act DEA 0.9, SKBR3 24h inh 92.0, AP complement 17.4, HER2 expr 66K 78.0, MMP13 inh 2.2 and E coli RNAP 6.4.
CCOc1ccccc1NC(=O)c1ccc(F)c(S(=O)(=O)N2CCC3(CC2)OCCO3)c1 was read as TNAP act DEA 0.9, AP complement 18.6, HER2 expr 66K 81.8, MMP13 inh 4.6 and E coli RNAP 0.1.
`CCOC(=O)N1CCN(CCC(=O)c2ccc(Cl)cc2)CC1` gave TNAP act DEA 0.9, AP complement 15.6, HER2 expr 66K -6.8*, MMP13 inh -0.2 and E coli RNAP 4.2.
C=CCn1c(NCc2ccc(N(C)C)cc2)nc2ccccc21 was read as TNAP act DEA 1, SKBR3 24h inh 93.6, AP complement 1.9, HER2 expr 66K 118.8, MMP13 inh -0.6 and E coli RNAP 5.4.
For Cc1cccn2c(=O)c3cc(C(=O)NCCCN4CCCC4=O)n(C)c3nc12 the results were SKBR3 24h inh 85.7, HER2 expr 66K 74.3 and MMP13 inh -111.8.
For C=CCN1C(=O)/C(=C2/Sc3ccccc3N2CCCS(=O)(=O)O)SC1=S the results were TNAP act DEA 0.8, SKBR3 24h inh 94.4, AP complement 7.4, HER2 expr 66K 94.2, MMP13 inh 16.2* and E coli RNAP 4.6.
`COc1ccc(-n2nnnc2S(=O)(=O)CC(=O)N2CCCCC2)cc1` gave TNAP act DEA 1, AP complement 19.7, HER2 expr 66K -29.4*, MMP13 inh -6.3 and E coli RNAP 11.8.
